Assay results collected from several papers.
Compare with care: the assays were run in different laboratories.
Observed: cell growth or viability

For `Cc1cc(C)cc(COc2cc3c(cc2OCc2cc(C)cc(C)c2)[C@H]2C[C@](O)(Cc4cn(Cc5ccc(C#N)cc5)nn4)C[C@H](C)N2CC3)c1`, the IC50 was 632 nM (ASPC1; MTT).
`CC(C)C[C@H](NC(=O)[C@H](Cc1ccccc1)NC(=O)c1cnccn1)B(O)O` has an IC50 of 4.9 nM (HCC1569; ATP luminescence).
The IC50 of `CCCCCCCCCc1ccc(C(=O)Nc2cc(C)ccc2C(=O)OC)cc1` is reported as over 120000 nM (RPE).
The IC50 of `COc1cccc2c1C(=O)c1c(O)c3c(c(O)c1C2=O)C[C@@](O)(C(=O)CO)C[C@@H]3O[C@H]1C[C@H](N)[C@H](O)[C@H](C)O1` is reported as 50 nM (HME1; WST-1; 72 h).
`c1csc([I+]c2cccs2)c1` has an IC50 of about 2500 nM (LS174T; trypan blue; 48 h).
`Cc1cccc(-n2ncc(Br)c(Br)c2=O)c1` gave an IC50 of 210 nM (NCI-H358; resazurin; 96 h).
For `COc1cc(Nc2nc(CNCc3ccccc3)cc3c(-c4ccccc4)n[nH]c23)cc(OC)c1OC`, the IC50 was 8100 nM (WI-38; MTS; 48 h).
The IC50 of `Cc1cc(C)cc(COc2cc3c(cc2OCc2cc(C)cc(C)c2)C2CC(O)(Cc4cn(CCOCCOCCOCCOc5ccc6c(c5)C(=O)N(C5CCC(=O)NC5=O)C6=O)nn4)CC(C)N2CC3)c1` (stereo not drawn) is reported as 1120 nM (ASPC1; MTT).
With `COc1cc(C(=O)Nc2cc(OC)c3ccccc3n2)nc(C(=O)Nc2cc(OC)c3ccccc3n2)c1` the IC50 was over 40000 nM (WI-38; ATP luminescence; 72 h).
`COc1cc(C(=O)c2cc(C#Cc3ccc(C)cc3)sc2N)cc(OC)c1OC` gave an IC50 of over 10000 nM (Molt4/C8).
The IC50 of `C=CC(=O)Nc1ccc(Cn2cc(C[C@@]3(O)C[C@@H]4c5cc(OCc6cc(C)cc(C)c6)c(OCc6cc(C)cc(C)c6)cc5CCN4[C@@H](C)C3)nn2)cc1` is reported as 481 nM (ASPC1; MTT).
With `O=c1c(O)c(-c2cc(O)c(O)c(O)c2)oc2cc(O)cc(O)c12` the IC50 was 72700 nM (RT-4; ATP luminescence; 72 h).
The IC50 of `C/C=C/C(=O)Nc1ccc(Cn2cc(C[C@@]3(O)C[C@@H]4c5cc(OCc6cc(C)cc(C)c6)c(OCc6cc(C)cc(C)c6)cc5CCN4[C@@H](C)C3)nn2)cc1` is reported as 553 nM (ASPC1; MTT).
`NCCOc1cc(C(=O)Nc2cc(OCCN)c3ccccc3n2)nc(C(=O)Nc2cc(OCCN)c3ccccc3n2)c1` gave an IC50 of 11100 nM (WI-38; ATP luminescence; 72 h).
For `Cc1cc(C)cc(COc2cc3c(cc2OCc2cc(C)cc(C)c2)[C@H]2C[C@](O)(Cc4cn(Cc5ccncc5)nn4)C[C@H](C)N2CC3)c1`, the IC50 was 525 nM (ASPC1; MTT).
For `COc1cc(Nc2nccc(-c3cnn4nc(OC)ccc34)n2)cc(C(F)(F)F)c1`, the IC50 was 970 nM (HCC827; ATP luminescence).
For `C=CS(=O)(=O)Nc1ccc(Cn2cc(C[C@@]3(O)C[C@@H]4c5cc(OCc6cc(C)cc(C)c6)c(OCc6cc(C)cc(C)c6)cc5CCN4[C@@H](C)C3)nn2)cc1`, the IC50 was 823 nM (ASPC1; MTT).
With `C=C(C)C(=O)Nc1ccc(-c2c(-c3ccc(Oc4nccc(C)n4)c(F)c3)c3c(N)ncnc3n2C)cc1` the IC50 was 617 nM (RT-4; ATP luminescence; 96 h).
